Results reported in ChEMBL document CHEMBL3860043, “Non-Acidic Free Fatty Acid Receptor 4 Agonists with Antidiabetic Activity” (J Med Chem, 2016).
Converted amounts (≈) assume the structure as drawn. One block for each compound: values may come before it. The source made the active and inactive calls. The rule behind the calls is not given here.

Assays:
Mus musculus [1] = assay: Reduction in plasma glucose level in wild type DIO mouse at 10 mg/kg, po dosed daily over 3 week period administered 15 mins before oral glucose challenge on first day by OGTT method; type: functional, organism-based
How it was run: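 Male wild-type and FFA4(-/-) littermates (C57Bl6 background) fed 63% high-fat diet from 6 weeks of age for 5 months. On day 0, fasted 5 h, dosed 10 mg/kg po, then given glucose 3 g/kg po 15 min later. Tail blood sampled from -30 to 180 min; glucose measured in duplicate by colorimetric glucose oxidase assay. n=9 per group; two-way ANOVA with Bonferroni post hoc test.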

[2] = Effect on water intake level in FFA4 (-/-) DIO mouse at 10 mg/kg, po dosed daily over 3 week period administered 15 mins before oral glucose challenge on first day measured after 21 days; type: ADME, organism-based; conditions: in vivo, 504 h
Mus musculus [3] = assay: Increase in plasma insulin level in wild type DIO mouse at 10 mg/kg, po dosed daily over 3 week period administered 15 mins before oral glucose challenge on first day measured 30 mins after glucose challenge by ELISA; type: functional, organism-based
Mus musculus [4] = assay: Reduction in plasma glucose level in mouse at 10 mg/kg, po dosed 15 mins before oral glucose challenge by OGTT method; type: functional, organism-based
How it was run: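 Mice fasted 5 h and given compound orally at 10 mg/kg, 15 min before an oral glucose load of 3 g/kg. Tail-tip blood sampled under local anesthetic 30 min before and immediately before the load, and at 30, 60, 90, 120 and 180 min after it. Glucose measured in duplicate by glucose oxidase colorimetric assay; n=6 mice per group.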

Mus musculus [5] = assay: Toxicity in FFA4 (-/-) DIO mouse assessed as reduction in body weight at 10 mg/kg, po dosed daily over 3 week period administered 15 mins before oral glucose challenge on first day measured after 21 days; type: organism-based; conditions: in vivo, 504 h
Mus musculus [6] = assay: Toxicity in wild type DIO mouse assessed as reduction in body weight at 10 mg/kg, po dosed daily over 3 week period administered 15 mins before oral glucose challenge on first day measured after 21 days; type: organism-based; design: scale not given: the % may be the effect or the level left; conditions: in vivo, 504 h
Mus musculus [7] = assay: Reduction in fasting plasma insulin level in wild type DIO mouse at 10 mg/kg, po dosed daily over 3 week period administered 15 mins before oral glucose challenge on first day measured after 21 days by ELISA; type: functional, organism-based
How it was run: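 DIO wild-type and FFA4(-/-) littermates (63% fat diet for 5 months) dosed 10 mg/kg po once daily for 21 days. Fasting blood collected into EDTA and spun at 3,000 g for 5 min at 4 °C; plasma stored at -80 °C. Insulin measured in duplicate by murine insulin ELISA, absorbance at 450 nm.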

[8] = biological target: T1, Free fatty acid receptor 1 (Homo sapiens, UniProt O14842); assay: Antagonist activity against human FFA1 expressed in human Flp-In T-REx293 cells assessed as as reduction in TUG424-induced response by Fura2-AM dye based calcium mobilization assay; type: functional, cell-based
How it was run: (§1)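 Flp-In T-REx 293 cells with inducible human FFA1, seeded at 50000 cells/well and induced with 100 ng/ml doxycycline after 3-4 h adherence. Next day loaded with Fura2-AM for 45 min, washed, then preincubated 15 min in HBSS with test ligand before 300 nM agonist challenge. Fura2 340:380 ratio change read at 510 nm emission. Inhibition expressed as % reduction of the agonist response.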

[9] = Effect on food intake level in FFA4 (-/-) DIO mouse at 10 mg/kg, po dosed daily over 3 week period administered 15 mins before oral glucose challenge on first day measured after 21 days; type: ADME, organism-based; conditions: in vivo, 504 h
[10] = biological target: T2, Free fatty acid receptor 4 (Homo sapiens, UniProt Q5NUL3); assay: Agonist activity at C-terminal YFP-tagged human FFA4 expressed in HEK293 cells in presence of coelentrazine h by BRET based beta-arrestin-2 interaction assay; type: cell-based
T2 sequence (Q5NUL3 whole entry): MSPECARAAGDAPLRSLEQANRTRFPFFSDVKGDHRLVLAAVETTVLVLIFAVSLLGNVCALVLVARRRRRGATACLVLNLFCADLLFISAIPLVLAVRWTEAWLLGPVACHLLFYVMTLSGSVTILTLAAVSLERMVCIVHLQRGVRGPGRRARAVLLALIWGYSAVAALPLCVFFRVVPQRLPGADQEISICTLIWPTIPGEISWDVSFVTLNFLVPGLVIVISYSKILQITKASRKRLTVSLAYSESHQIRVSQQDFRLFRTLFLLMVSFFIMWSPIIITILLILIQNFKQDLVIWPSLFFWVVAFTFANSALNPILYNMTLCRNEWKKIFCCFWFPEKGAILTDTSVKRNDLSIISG
How it was run: (§2)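 HEK293 cells co-transfected with C-terminal eYFP-fused human FFA4 and β-arrestin-2–Renilla luciferase; plated 24 h post-transfection, used 24 h later. After an HBSS wash, coelenterazine h (2.5 µM) for 15 min, with ligands present for the final 5 min, 37 °C. BRET taken as the 535/475 nm emission ratio. Efficacy relative to 100 µM reference agonist. Three-parameter sigmoidal fits; mean ± S.E. of 2-4 independent experiments.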

[11] = Lipophilicity, log D of the compound at pH 7.4; type: physicochemical; conditions: buffer
[12] = biological target: T2, Free fatty acid receptor 4; assay: Agonist activity at human FFA4 expressed in human Flp-In T-REx293 cells by Fura2-AM dye based calcium mobilization assay; type: functional, cell-based
How it was run: (§3)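 Flp-In T-REx 293 cells with doxycycline-inducible human FFA4 seeded at 50000 cells/well and induced overnight with 100 ng/ml doxycycline. Loaded with Fura2-AM for 45 min, washed three times in HBSS, equilibrated 15 min, then ligand added. Emission at 510 nm with 340/380 nm excitation; response is the change in 340:380 ratio. Efficacy relative to 100 µM reference agonist; 2-4 independent experiments, sigmoidal fits.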

Homo sapiens [13] = species on record: Homo sapiens; assay: Selectivity for human FFA4 over FFA2 (unknown origin)
[14] = Solubility in FaSSIF solution; type: physicochemical
[15] = Solubility in PBS buffer; type: physicochemical
[16] = biological target: T3, Free fatty acid receptor 4 (Homo sapiens) (UniProt Q5NUL3); assay: Agonist activity at human FFA4 expressed in human Flp-In T-REx293 cells by Fura2-AM dye based calcium mobilization assay relative to 100 uM […]; type: functional, cell-based; how it was run: as §3
T3 sequence (whole entry): T2 sequence (Q5NUL3 whole entry)

Homo sapiens [17] = species on record: Homo sapiens; assay: Selectivity for human FFA4 over FFA3 (unknown origin)
[18] = Effect on food intake level in wild type DIO mouse at 10 mg/kg, po dosed daily over 3 week period administered 15 mins before oral glucose challenge on first day measured after 21 days; type: ADME, organism-based; conditions: in vivo, 504 h
[19] = Effect on water intake level in wild type DIO mouse at 10 mg/kg, po dosed daily over 3 week period administered 15 mins before oral glucose challenge on first day measured after 21 days; type: ADME, organism-based; conditions: in vivo, 504 h
[20] = biological target: T3, Free fatty acid receptor 4 (Homo sapiens); assay: Agonist activity at C-terminal YFP-tagged human FFA4 expressed in HEK293 cells in presence of coelentrazine h by BRET based beta-arrestin-2 interaction assay relative to 100 uM […]; type: cell-based; how it was run: as §2
Homo sapiens [21] = species on record: Homo sapiens; assay: Selectivity for human FFA4 over human FFA1
[22] = biological target: T4, Free fatty acid receptor 4 (Mus musculus, UniProt Q7TMA4); assay: Agonist activity mouse FFA4 by Gq-dependent calcium mobilization assay; type: functional
T4 sequence (Q7TMA4 whole entry): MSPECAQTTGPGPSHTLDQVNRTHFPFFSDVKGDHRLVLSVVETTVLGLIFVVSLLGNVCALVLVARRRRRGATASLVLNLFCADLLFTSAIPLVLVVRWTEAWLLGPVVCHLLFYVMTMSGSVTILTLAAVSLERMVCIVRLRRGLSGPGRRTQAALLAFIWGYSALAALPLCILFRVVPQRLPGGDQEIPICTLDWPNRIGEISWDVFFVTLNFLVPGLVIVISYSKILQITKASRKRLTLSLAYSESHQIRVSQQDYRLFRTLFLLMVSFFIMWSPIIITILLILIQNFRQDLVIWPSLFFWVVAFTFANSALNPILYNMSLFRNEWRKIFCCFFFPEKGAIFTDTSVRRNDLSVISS

Mus musculus [23] = assay: Toxicity in FFA4 (-/-) DIO mouse assessed as weight gain in at 10 mg/kg, po dosed daily over 3 week period administered 15 mins before oral glucose challenge on first day measured after 21 days; type: organism-based; conditions: in vivo, 504 h
[24] = biological target: T4, Free fatty acid receptor 4; assay: Agonist activity mouse FFA4 by BRET based beta-arrestin-2 interaction assay
How it was run: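 Mouse FFA4 fused C-terminally to eYFP, co-transfected into HEK293 cells with β-arrestin-2–Renilla luciferase. After an HBSS wash, coelenterazine h (2.5 µM) for 15 min, with ligand added for the last 5 min, 37 °C. BRET read as the 535/475 nm luminescence ratio. Three-parameter sigmoidal curve fitting; 2-4 independent experiments.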

Mus musculus [25] = assay: Reduction in glucose level in wild type DIO mouse at 10 mg/kg, po dosed daily over 3 week period administered 15 mins before oral glucose challenge on first day measured after 21 days by OGTT method; type: functional, organism-based
[26] = biological target: T1, Free fatty acid receptor 1; assay: Antagonist activity against human FFA1 expressed in human Flp-In T-REx293 cells assessed as as reduction in 300 nM TUG424-induced response by Fura2-AM dye based calcium mobilization assay relative to untreated control; type: functional, cell-based; how it was run: as §1
[27] = biological target: T1, Free fatty acid receptor 1; assay: Antagonist activity against human FFA1 expressed in human Flp-In T-REx293 cells assessed as as reduction in TUG770-induced response by Fura2-AM dye based calcium mobilization assay; type: functional, cell-based
How it was run: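 Antagonism measured in FFA1 Ca2+ mobilization with 20 nM TUG-770 as the stimulating agonist. Test ligand preincubated 15 min in HBSS before agonist addition. Read-out is the change in Fura2 340:380 ratio at 510 nm emission.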

T1 sequence (O14842 whole entry): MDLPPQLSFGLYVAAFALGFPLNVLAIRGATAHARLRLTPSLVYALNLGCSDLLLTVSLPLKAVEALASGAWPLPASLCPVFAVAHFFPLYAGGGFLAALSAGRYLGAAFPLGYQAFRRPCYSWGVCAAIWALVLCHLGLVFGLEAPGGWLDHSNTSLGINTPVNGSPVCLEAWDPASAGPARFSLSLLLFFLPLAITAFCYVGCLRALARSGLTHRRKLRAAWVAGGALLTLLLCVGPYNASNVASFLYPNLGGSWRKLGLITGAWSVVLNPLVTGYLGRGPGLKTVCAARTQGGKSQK

IC50 [8]: > 100 µM | EC50 ([10]; read-out: EC50): 128 nM | EC50 ([10]; read-out: pEC50 (converted)): 123 nM | logD [11]: 3.17 | EC50 [12]: 234 nM | Selectivity ratio (Homo sapiens [13]): > 300 | solubility [14]: 14 µM (≈ 4.99 µg/mL) | solubility [15]: 1.3 µM (≈ 0.463 µg/mL) | Emax [16]: 130% | Selectivity ratio (Homo sapiens [17]): > 300 | Emax [20]: 98% | Selectivity ratio (Homo sapiens [21]): > 300 | EC50 [22]: 148 nM | EC50 [24]: 479 nM
SMILES: O=S1(=O)c2ccccc2CN1c1cc(F)cc(Oc2ccccn2)c1
Activity (Mus musculus [1]): Active | Activity [2]: Non-Toxic | Activity (Mus musculus [3]): Active | Activity (Mus musculus [4]): Active | Activity (Mus musculus [5]): Non-Toxic | Activity (Mus musculus [6]): 7 to 9% | Activity (Mus musculus [7]): Active | Activity [9]: Non-Toxic | Activity [18]: Non-Toxic | Activity [19]: Non-Toxic | Activity (Mus musculus [23]): Non-Toxic | Activity (Mus musculus [25]): Active

IC50 [8]: 0.174 µM | EC50 ([10]; read-out: pEC50 (converted)): 245 nM | EC50 [12]: 209 nM | Imax [26]: 39% | Emax [16]: 105% | Emax [20]: 95%
SMILES: O=S1(=O)c2ccccc2CN1c1cccc(Oc2ccccc2)c1

IC50 [8]: 20 µM | EC50 ([10]; read-out: pEC50 (converted)): 5250 nM | Imax [26]: 44% | Emax [20]: 57%
SMILES: N#CCc1cccc(Oc2cc(F)cc(N3Cc4ccccc4S3(=O)=O)c2)c1

IC50 [27]: > 100 µM | EC50 ([10]; read-out: EC50): 40 nM | EC50 ([10]; read-out: pEC50 (converted)): 138 nM | EC50 [12]: 38.9 nM | solubility [14]: 0.9 µM (≈ 0.336 µg/mL) | solubility [15]: 0.1 µM (≈ 0.0373 µg/mL) | Emax [16]: 78% | Emax [20]: 113% | EC50 [22]: 72.4 nM
SMILES: O=S1(=O)c2ccccc2CN1c1cc(Cl)cc(Oc2ccccn2)c1

IC50 [8]: > 100 µM | EC50 ([10]; read-out: pEC50 (converted)): 1550 nM | EC50 [12]: 1020 nM | Emax [16]: 93% | Emax [20]: 102%
SMILES: O=S1(=O)c2ccccc2CN1c1cccc(Oc2ccccn2)c1

IC50 [8]: > 100 µM | EC50 ([10]; read-out: pEC50 (converted)): 16200 nM | Emax [20]: 76%
SMILES: N#Cc1ccccc1Oc1cc(F)cc(N2Cc3ccccc3S2(=O)=O)c1

IC50 [8]: 10.7 µM | Imax [26]: 57%
SMILES: CN(c1ccc(Oc2ccccc2)cc1)S(=O)(=O)c1ccc(F)cc1

EC50 ([10]; read-out: pEC50 (converted)): 16600 nM | Emax [20]: 39%
SMILES: O=S(=O)(Nc1cc(F)cc(Oc2cccnc2)c1)c1ccc(F)cc1

IC50 [8]: 10 µM | Imax [26]: 100%
SMILES: Cc1ccc(S(=O)(=O)Nc2ccc(Oc3ccccc3)cc2)cc1

IC50 [8]: 3.39 µM | EC50 ([10]; read-out: pEC50 (converted)): 5750 nM | Imax [26]: 52% | Emax [20]: 83%
SMILES: N#Cc1cccc(Oc2cc(F)cc(N3Cc4ccccc4S3(=O)=O)c2)c1

IC50 [8]: 2.45 µM | EC50 ([10]; read-out: pEC50 (converted)): > 100000 nM | Imax [26]: 36%
SMILES: O=S1(=O)c2ccccc2CN1c1cc(F)cc(OCc2ccccc2)c1
